Laboratory results: ChEMBL document CHEMBL1122354, “Synthesis and antiarrhythmic activity of new [(dialkylamino)alkyl]pyridylacetamides” (1983)
Activity calls are given as the source filed them. The rule behind the calls is not given here.

Assays:
[1] = system: Canis familiaris; assay: Antiarrhythmic potential in conscious dogs; value ranges from +45 to +360; format: functional, Canis lupus familiaris, Heart
Method in brief: (§1)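 Mongrel dogs with experimental myocardial infarction, conscious, with ventricular tachycardia or runs of VT. Dosed 50 mg/kg orally as solution in distilled water or acacia gum during the acute phase (16–36 h). Positive response means ≥60% suppression of ventricular arrhythmias or induction of sinus rhythm. The duration of effect was recorded in min.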

[2] = system: Canis familiaris; assay: Intracardiac conduction in anesthetized dogs, measured as HV; HV being the conduction time in specific intraventricular tissue; value ranges from +45 to +100; format: functional, Canis lupus familiaris, Cardiac ventricle
Method in brief: (§2)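 Mongrel dogs under sodium pentobarbital anesthesia. His bundle electrogram recorded via left heart catheterization. His potentials recorded before dosing and 5 and 15 min after each intravenous dose, at different pacing rates. SH (stimulus to His deflection) and HV intervals measured.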

[3] = system: Canis familiaris; assay: Intracardiac conduction in anesthetized dogs, measured as SH; SH being the atrial His bundle conduction time; value ranges from +40 to +100; format: functional, Canis lupus familiaris, Atrioventricular bundle; method in brief: as §2
[4] = system: Canis familiaris; assay: Antiarrhythmic potential in conscious dogs;Value ranges from +27 to +280; format: functional, Canis lupus familiaris, Heart; method in brief: as §1
[5] = system: Canis familiaris; assay: Intracardiac conduction in anesthetized dogs, measured as HV; HV being the conduction time in specific intraventricular tissue; Value ranges from 20-33; format: functional, Canis lupus familiaris, Cardiac ventricle; method in brief: as §2
[6] = system: Canis familiaris; assay: Intracardiac conduction in anesthetized dogs, measured as SH; SH being the atrial His bundle conduction time; Value ranges from +20 to +70; format: functional, Canis lupus familiaris, Atrioventricular bundle; method in brief: as §2
[7] = system: Canis familiaris; assay: Antiarrhythmic potential in conscious dogs; value ranges from +155 to +300; format: functional, Canis lupus familiaris, Heart; method in brief: as §1
[8] = system: Canis familiaris; assay: Intracardiac conduction in anesthetized dogs, measured as SH; SH being the atrial His bundle conduction time; format: functional, Canis lupus familiaris, Atrioventricular bundle; method in brief: as §2
[9] = system: Canis familiaris; assay: (§3) Intracardiac conduction in anesthetized dogs, measured as HV; HV being the conduction time in specific intraventricular tissue; format: functional, Canis lupus familiaris, Cardiac ventricle; set-up: concentration or dose not given beside the values; method in brief: as §2
[10] = system: Canis familiaris; assay: Antiarrhythmic potential in conscious dogs; inactive.; format: functional, organism-based; settings: Canis lupus familiaris; Heart; method in brief: as §1
[11] = system: Canis familiaris; assay: Intracardiac conduction in anesthetized dogs, measured as HV; HV being the conduction time in specific intraventricular tissue; value ranges from 35-80; format: functional, Canis lupus familiaris, Cardiac ventricle; method in brief: as §2
[12] = system: Canis familiaris; assay: Intracardiac conduction in anesthetized dogs, measured as SH; SH being the atrial His bundle conduction time; value ranges from +50 to +85; format: functional, Canis lupus familiaris, Atrioventricular bundle; method in brief: as §2
[13] = system: Canis familiaris; assay: Antiarrhythmic potential in conscious dogs; the value ranges from +8 to +-240; format: functional, Canis lupus familiaris, Heart; method in brief: as §1
[14] = system: Canis familiaris; assay: Antiarrhythmic potential in conscious dogs; value ranges from +120 to +380; format: functional, Canis lupus familiaris, Heart; method in brief: as §1
[15] = system: Canis familiaris; assay: Intracardiac conduction in anesthetized dogs, measured as HV; HV being the conduction time in specific intraventricular tissue value ranges from +20 to +30; format: functional, Canis lupus familiaris, Cardiac ventricle; method in brief: as §2
[16] = system: Canis familiaris; assay: Intracardiac conduction in anesthetized dogs, measured as SH; SH being the atrial His bundle conduction time value ranges from +15 to +35; format: functional, Canis lupus familiaris, Atrioventricular bundle; method in brief: as §2
[17] = system: Canis familiaris; assay: Antiarrhythmic potential in conscious dogs; the value ranges from +30 to +60; format: functional, Canis lupus familiaris, Heart
[18] = system: Canis familiaris; assay: Antiarrhythmic potential in conscious dogs; format: functional, Canis lupus familiaris, Heart; method in brief: as §1
[19] = system: Canis familiaris; assay: Antiarrhythmic potential in conscious dogs; value ranges from +165 to +405; format: functional, Canis lupus familiaris, Heart; method in brief: as §1
[20] = system: Canis familiaris; assay: Intracardiac conduction in anesthetized dogs, measured as SH; SH being the atrial His bundle conduction time; value ranges from +25 to +30; format: functional, Canis lupus familiaris, Atrioventricular bundle; method in brief: as §2
[21] = system: Canis familiaris; assay: Intracardiac conduction in anesthetized dogs, measured as HV; HV being the conduction time in specific intraventricular tissue; value ranges from +0 to +30; format: functional, Canis lupus familiaris, Cardiac ventricle; method in brief: as §2
[22] = system: Canis familiaris; assay: Antiarrhythmic potential in conscious dogs; value ranges from +20 to +270; format: functional, Canis lupus familiaris, Heart; method in brief: as §1
[23] = system: Canis familiaris; assay: Intracardiac conduction in anesthetized dogs, measured as HV; HV being the conduction time in specific intraventricular tissue; value ranges from +25 to +30; format: functional, Canis lupus familiaris, Cardiac ventricle; method in brief: as §2
[24] = system: Canis familiaris; assay: Intracardiac conduction in anesthetized dogs, measured as SH; SH being the atrial His bundle conduction time; value ranges from +15 to +20; format: functional, Canis lupus familiaris, Atrioventricular bundle; method in brief: as §2
[25] = system: Canis familiaris; assay: Antiarrhythmic potential in conscious dogs; value ranges from +190 to +270; format: functional, Canis lupus familiaris, Heart; method in brief: as §1
[26] = system: Canis familiaris; assay: Intracardiac conduction in anesthetized dogs, measured as HV; HV being the conduction time in specific intraventricular tissue; value ranges from +2 to +-50; format: functional, Canis lupus familiaris, Cardiac ventricle; method in brief: as §2
[27] = system: Canis familiaris; assay: Intracardiac conduction in anesthetized dogs, measured as SH; SH being the atrial His bundle conduction time; value ranges from +10 to +50; format: functional, Canis lupus familiaris, Atrioventricular bundle; method in brief: as §2
[28] = system: Canis familiaris; assay: Antiarrhythmic potential in conscious dogs; value ranges from +80 to +360; format: functional, Canis lupus familiaris, Heart; method in brief: as §1
[29] = system: Canis familiaris; assay: Antiarrhythmic potential in conscious dogs was calculated and found that after 60 minutes the dogs died.; format: functional, Canis lupus familiaris, Heart
[30] = system: Canis familiaris; assay: as §3; format: functional, Canis lupus familiaris, Cardiac ventricle; method in brief: as §2
[31] = system: Canis familiaris; assay: Antiarrhythmic potential in conscious dogs; was tested and found that after 90 min the dogs died.; format: functional, Canis lupus familiaris, Heart
[32] = system: Canis familiaris; assay: Intracardiac conduction in anesthetized dogs, measured as HV; HV being the conduction time in specific intraventricular tissue; value ranges from + 60 to+135; format: functional, Canis lupus familiaris, Cardiac ventricle; method in brief: as §2
[33] = system: Canis familiaris; assay: Intracardiac conduction in anesthetized dogs, measured as SH; SH being the atrial His bundle conduction time; Value ranges from +8 to +100; format: functional, Canis lupus familiaris, Atrioventricular bundle; method in brief: as §2
[34] = system: Canis familiaris; assay: Antiarrhythmic potential in conscious dogs; value ranges from 210-270; format: functional, Canis lupus familiaris, Heart; method in brief: as §1
[35] = system: Canis familiaris; assay: Intracardiac conduction in anesthetized dogs, measured as SH; SH being the atrial His bundle conduction time; value ranges from +30 to +-55; format: functional, Canis lupus familiaris, Atrioventricular bundle; method in brief: as §2
[36] = system: Canis familiaris; assay: Antiarrhythmic potential in conscious dogs; Inactive.; format: functional, organism-based; settings: Canis lupus familiaris; Heart; method in brief: as §1
[37] = system: Canis familiaris; assay: Antiarrhythmic potential in conscious dogs; value ranges from +50 to +60; format: functional, Canis lupus familiaris, Heart; method in brief: as §1
[38] = system: Canis familiaris; assay: Intracardiac conduction in anesthetized dogs, measured as SH; SH being the atrial His bundle conduction time; value ranges from +70 to +120; format: functional, Canis lupus familiaris, Atrioventricular bundle; method in brief: as §2
[39] = system: Canis familiaris; assay: Intracardiac conduction in anesthetized dogs, measured as HV; HV being the conduction time in specific intraventricular tissue; value ranges from +100 to +210; format: functional, Canis lupus familiaris, Cardiac ventricle; method in brief: as §2
[40] = system: Canis familiaris; assay: Intracardiac conduction in anesthetized dogs, measured as SH; SH being the atrial His bundle conduction time; value ranges from +4 to +-85; format: functional, Canis lupus familiaris, Atrioventricular bundle; method in brief: as §2
[41] = system: Canis familiaris; assay: Intracardiac conduction in anesthetized dogs, measured as SH; SH being the atrial His bundle conduction time; Value ranges from +0 to +10; format: functional, Canis lupus familiaris, Atrioventricular bundle; method in brief: as §2

Structure (SMILES): CC(C)N(CCC(CC1CCCCC1)(C(N)=O)c1ccccn1)C(C)C (stereo unspecified)
- Actual duraction [1]: 360 min
- Variation/Control [2]: 100%
- Variation/Control [3]: 100%

Structure (SMILES): CCC(CC)C(CCN(C(C)C)C(C)C)(C(N)=O)c1ccccn1 (stereo unspecified)
- Actual duraction [4]: 280 min
- Variation/Control [5]: 33%
- Variation/Control [6]: 70%

Structure (SMILES): CCC(CCN(C(C)C)C(C)C)(C(N)=O)c1ccccn1 (stereo unspecified)
- Actual duraction [7]: 300 min
- Variation/Control [8]: 20%
- Variation/Control [9]: 0%

Structure (SMILES): CC(C)N(CCC(Cc1ccccc1)(C(N)=O)c1ccccn1)C(C)C (stereo unspecified)
- Actual duraction [10]: inactive
- Variation/Control [11]: 80%
- Variation/Control [12]: 85%

Structure (SMILES): CC(C)N(CCC(C(N)=O)c1ccccn1)C(C)C (stereo unspecified)
- Actual duraction [10]: inactive
- Variation/Control [8]: 0%
- Variation/Control [9]: 0%

Structure (SMILES): CC(C)CC(CCN(C(C)C)C(C)C)(C(N)=O)c1ccncc1 (stereo unspecified)
- Actual duraction [13]: 240 min
- Variation/Control [8]: 110%
- Variation/Control [9]: 45%

Structure (SMILES): CC(C)CC(CCN(C(C)C)C(C)C)(C(N)=O)c1ccccn1 (stereo unspecified) [PENTISOMIDE]
- Actual duraction [14]: 380 min
- Variation/Control [15]: 30%
- Variation/Control [16]: 35%

Structure (SMILES): CC(C)N(CCC(C(N)=O)(c1ccccc1)c1ccccn1)C(C)C (stereo unspecified) [DISOPYRAMIDE]
- Actual duraction [17]: 60 min

Structure (SMILES): CCC(C)C(CCN(C(C)C)C(C)C)(C(N)=O)c1ccccn1 (stereo unspecified)
- Actual duraction [18]: 240 min
- Variation/Control [8]: 0%
- Variation/Control [9]: 30%

Structure (SMILES): CC(C)N(CCC(CC(C)(C)C)(C(N)=O)c1ccccn1)C(C)C (stereo unspecified)
- Actual duraction [19]: 405 min
- Variation/Control [20]: 30%
- Variation/Control [21]: 30%

Structure (SMILES): CC(C)CC(CCN1C(C)CCCC1C)(C(N)=O)c1ccccn1 (stereo unspecified)
- Actual duraction [22]: 270 min
- Variation/Control [23]: 30%
- Variation/Control [24]: 20%

Structure (SMILES): CCN(CC)CCC(CC(C)C)(C(N)=O)c1ccccn1 (stereo unspecified)
- Actual duraction [10]: inactive
- Variation/Control [8]: 15%
- Variation/Control [9]: 0%

Structure (SMILES): CC(C)CCC(CCN(C(C)C)C(C)C)(C(N)=O)c1ccccn1 (stereo unspecified)
- Actual duraction [25]: 270 min
- Variation/Control [26]: 50%
- Variation/Control [27]: 50%

Structure (SMILES): CC(C)N(CCC(C(N)=O)(c1ccccn1)C(C)C)C(C)C (stereo unspecified)
- Actual duraction [28]: 360 min
- Variation/Control [8]: 10%
- Variation/Control [9]: 0%

Structure (SMILES): CC(C)CC(CCN(C1CCCCC1)C1CCCCC1)(C(N)=O)c1ccccn1 (stereo unspecified)
- Variation/Control [8]: 45%
- Variation/Control [9]: 75%
- Actual duraction [29]: 60 min

Structure (SMILES): CCCC(CCN(C(C)C)C(C)C)(C(N)=O)c1ccccn1 (stereo unspecified)
- Actual duraction [18]: 35 min
- Variation/Control [30]: 0%
- Variation/Control [8]: 15%

Structure (SMILES): CCC(C)N(CCC(CC(C)C)(C(N)=O)c1ccccn1)C(C)CC (stereo unspecified)
- Actual duraction [31]: 90 min
- Variation/Control [32]: 135%
- Variation/Control [33]: 100%

Structure (SMILES): CC(C)N(CCC(C(N)=O)(c1ccccn1)C1CCCCC1)C(C)C (stereo unspecified)
- Actual duraction [34]: 270 min
- Variation/Control [35]: 55%
- Variation/Control [9]: 40%

Structure (SMILES): CCCN(CCC)CCC(CC(C)C)(C(N)=O)c1ccccn1 (stereo unspecified)
- Actual duraction [36]: inactive
- Variation/Control [8]: 20%
- Variation/Control [9]: 0%

Structure (SMILES): C=C[C@H]1CN2CC[C@H]1C[C@@H]2[C@@H](O)c1ccnc2ccc(OC)cc12 [QUINIDINE]
- Actual duraction [37]: 60 min

Structure (SMILES): CC(C)CC(CCCN(C(C)C)C(C)C)(C(N)=O)c1ccccn1 (stereo unspecified)
- Actual duraction [18]: 30 min
- Variation/Control [30]: 0%
- Variation/Control [8]: 15%

Structure (SMILES): CCCCCC(CCN(C(C)C)C(C)C)(C(N)=O)c1ccccn1 (stereo unspecified)
- Actual duraction [18]: 180 min
- Variation/Control [38]: 120%
- Variation/Control [39]: 210%

Structure (SMILES): CC(C)CC(CCN(C(C)C)C(C)C)(C(N)=O)c1cccnc1 (stereo unspecified)
- Actual duraction [18]: 45 min
- Variation/Control [30]: 25%
- Variation/Control [8]: 20%

Structure (SMILES): CC(C)CC(CCN(C(C)C)C1CCCCC1)(C(N)=O)c1ccccn1 (stereo unspecified)
- Actual duraction [18]: 300 min
- Variation/Control [40]: 85%
- Variation/Control [9]: 50%

Structure (SMILES): CC(C)CC(CCN1CCOCC1)(C(N)=O)c1ccccn1 (stereo unspecified)
- Actual duraction [10]: inactive
- Variation/Control [30]: 0%
- Variation/Control [41]: 10%
